According to ChEMBL document CHEMBL6078712, “Triterpenoid phthalimides as selective anti-cancer agents targeting mitochondrial apoptosis” (Eur J Med Chem, 2025):
The source made the active and inactive calls. The rule behind the calls is not given here.

Key:
CCRF-CEM [1] = experiment: Induction of apoptosis in human CCRF-CEM cells assessed as viable cells at 5 times IC50 incubated for 24 hrs by Annexin V-FITC and PI staining based flow cytometric analysis (reference value: 97.4 %); assay type: functional
Procedure, shortened: (§1)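 Washed in Ca2+-containing binding buffer, then stained 15 min at room temperature in the dark with Annexin V-FITC and propidium iodide (PI at half the kit-recommended level). Read at once by flow cytometry with a 488 nm laser, ≥10,000 cells. Debris excluded; quadrants viable, early apoptotic, late apoptotic/necrotic, necrotic. Three independent experiments.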

CCRF-CEM [2] = experiment: Induction of cell cycle arrest in human CCRF-CEM cells assessed as downregulation of Cyclin A expression at 5 times IC50 incubated for 24 hrs by Western blotting analysis; assay type: functional, cell-based
Procedure, shortened: (§2)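 30 µg protein per lane on SDS-PAGE, transferred to nitrocellulose, blocked in 5 % BSA/TBS-Tween. Primary antibodies overnight at 4 °C (Akt, P-Akt Ser473, STAT-3, caspase-3, PARP, cyclin D, cyclin A, Bcl-xL, Bak, Bid, Bim), then HRP secondary and ECL detection. GAPDH as loading control.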

U2OS = experiment: Cytotoxicity against human U2OS cells assessed as inhibition of cell growth incubated for 72 hrs by MTS assay; assay type: functional, cell-based
Procedure, shortened: (§3)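 MTS assay on eight human cancer lines and two non-tumour fibroblast lines. IC50 is the concentration that inhibits cell growth by 50 %. SD typically up to 15 % of the mean.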

[3] = Stability in human plasma assessed as compound remaining at 2 uM incubated for 60 mins by RF-MS analysis; assay type: ADME, cell-free; conditions: read-out: Stability
Procedure, shortened: (§4)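 Human plasma stability, plasma protein binding and liver microsome stability, each run in triplicate. Error deviations below 10 %.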

[4] = Stability in human plasma assessed as compound remaining at 2 uM incubated for 120 mins by RF-MS analysis; assay type: ADME, cell-free; conditions: read-out: Stability; procedure, shortened: as §4
[5] = Cytotoxicity against human K562-Tax cells assessed as inhibition of cell growth incubated for 72 hrs by MTS assay; assay type: functional, cell-based; procedure, shortened: as §3
K562 = experiment: Cytotoxicity against human K562 cells assessed as inhibition of cell growth incubated for 72 hrs by MTS assay; assay type: functional, cell-based; conditions: K562, 72 h; procedure, shortened: as §3
CCRF-CEM [6] = experiment: Inhibition of RNA synthesis in human CCRF-CEM cells at 1 times IC50 incubated for 24 hrs by BrU incorporation based flow cytometry; assay type: functional
Procedure, shortened: (§5)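 Fixed in 1 % paraformaldehyde/0.05 % NP-40 (15 min at room temperature, then 4 °C overnight). Stained with cross-reacting anti-BrdU plus FITC secondary (45 min each), then PI/RNase A. Flow cytometry; % BrU-positive cells.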

[7] = Metabolic stability in human liver microsomes assessed as parent compound remaining at 2 uM incubated for 15 mins in presence of NADPH by RF-MS analysis; assay type: ADME, Microsome; conditions: read-out: Stability; procedure, shortened: as §4
CCRF-CEM [8] = experiment: Cytotoxicity against human CCRF-CEM cells assessed as inhibition of cell growth incubated for 72 hrs by MTS assay; assay type: functional, cell-based; procedure, shortened: as §3
CCRF-CEM [9] = experiment: Induction of apoptosis in human CCRF-CEM cells assessed as downregulation of caspase-3 expression at 5 times IC50 incubated for 24 hrs by Western blotting analysis; assay type: functional, cell-based; procedure, shortened: as §2
HCT 116 TP53(-/-) = experiment: Cytotoxicity against human HCT116-p53-null cells assessed as inhibition of cell growth incubated for 72 hrs by MTS assay; assay type: functional, cell-based; procedure, shortened: as §3
CCRF-CEM [10] = experiment: Induction of apoptosis in human CCRF-CEM cells assessed as upregulation of BID expression at 1 to 5 times IC50 incubated for 24 hrs by Western blotting analysis; assay type: functional, cell-based; procedure, shortened: as §2
CCRF-CEM [11] = experiment: Induction of apoptosis in human CCRF-CEM cells assessed as necrotic cells at 1 times IC50 incubated for 24 hrs by Annexin V-FITC and PI staining based flow cytometric analysis (reference value: 0.4 %); assay type: functional; procedure, shortened: as §1
CCRF-CEM [12] = experiment: Induction of apoptosis in human CCRF-CEM cells assessed as late apoptotic cells at 5 times IC50 incubated for 24 hrs by Annexin V-FITC and PI staining based flow cytometric analysis (reference value: 0.4 %); assay type: functional; procedure, shortened: as §1
CCRF-CEM [13] = experiment: Induction of cell cycle arrest in human CCRF-CEM cells assessed as increase in accumulation of G0/G1 phase at 1 times IC50 incubated for 24 hrs by RNase/PI staining based flow cytometry; assay type: functional
Procedure, shortened: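 Propidium iodide staining and flow cytometry with a 488 nm laser, ≥10,000 intact cells. Phase proportions compared with untreated cells; SEM of three independent experiments.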

CCRF-CEM [14] = experiment: Induction of apoptosis in human CCRF-CEM cells assessed as early apoptotic cells at 5 times IC50 incubated for 24 hrs by Annexin V-FITC and PI staining based flow cytometric analysis (reference value: 2.1 %); assay type: functional; procedure, shortened: as §1
CCRF-CEM [15] = experiment: Induction of apoptosis in human CCRF-CEM cells assessed as necrotic cells at 5 times IC50 incubated for 24 hrs by Annexin V-FITC and PI staining based flow cytometric analysis (reference value: 0.4 %); assay type: functional; procedure, shortened: as §1
CCRF-CEM [16] = experiment: Induction of cell cycle arrest in human CCRF-CEM cells assessed as downregulation of AKT phosphorylation at 1 times IC50 incubated for 24 hrs by Western blotting analysis; assay type: functional, cell-based; procedure, shortened: as §2
HCT-116 = experiment: Cytotoxicity against human HCT-116 cells assessed as inhibition of cell growth incubated for 72 hrs by MTS assay; assay type: functional, cell-based; conditions: HCT-116, 72 h; procedure, shortened: as §3
CCRF-CEM [17] = experiment: Induction of apoptosis in human CCRF-CEM cells assessed as viable cells at 1 times IC50 incubated for 24 hrs by Annexin V-FITC and PI staining based flow cytometric analysis (reference value: 97.4 %); assay type: functional; procedure, shortened: as §1
CCRF-CEM [18] = experiment: Induction of cell cycle arrest in human CCRF-CEM cells assessed as downregulation of total STAT3 expression at 1 to 5 times IC50 incubated for 24 hrs by Western blotting analysis; assay type: functional, cell-based; procedure, shortened: as §2
CCRF-CEM [19] = experiment: Induction of apoptosis in human CCRF-CEM cells assessed as early apoptotic cells at 1 times IC50 incubated for 24 hrs by Annexin V-FITC and PI staining based flow cytometric analysis (reference value: 2.1 %); assay type: functional; procedure, shortened: as §1
[20] = Stability in human plasma assessed as compound remaining at 2 uM incubated for 15 mins by RF-MS analysis; assay type: ADME, cell-free; conditions: read-out: Stability; procedure, shortened: as §4
Mitochondrial membrane = experiment: Induction of mitochondrial membrane potential depolarization in human CCRF-CEM cells assessed as fold increase in fluorescence intensity incubated for 24 hrs by JC-1 staining based flow cytometry; assay type: cell membranes
CCRF-CEM [21] = experiment: Inhibition of RNA synthesis in human CCRF-CEM cells at 5 times IC50 incubated for 24 hrs by BrU incorporation based flow cytometry; assay type: functional; procedure, shortened: as §5
CCRF-CEM [22] = experiment: Induction of apoptosis in human CCRF-CEM cells assessed as upregulation of BIM expression at 1 to 5 times IC50 incubated for 24 hrs by Western blotting analysis; assay type: functional, cell-based; procedure, shortened: as §2
[23] = Stability in human plasma assessed as compound remaining at 2 uM incubated for 30 mins by RF-MS analysis; assay type: ADME, cell-free; conditions: read-out: Stability; procedure, shortened: as §4
CCRF-CEM [24] = experiment: Inhibition of DNA synthesis in human CCRF-CEM cells at 5 times IC50 incubated for 24 hrs by BrdU incorporation based flow cytometry; assay type: functional
Procedure, shortened: (§6)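 Fixed in ice-cold 70 % ethanol, DNA denatured in 2 M HCl for 30 min, neutralised with borax. Stained with anti-BrdU plus FITC secondary, then PI/RNase A for 1 h. Flow cytometry; % BrdU-positive cells.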

[25] = Cytotoxicity against human MRC5 cells assessed as inhibition of cell growth incubated for 72 hrs by MTS assay; assay type: toxicity, cell-based; procedure, shortened: as §3
CEM-DNR = experiment: Cytotoxicity against human CEM-DNR cells assessed as inhibition of cell growth incubated for 72 hrs by MTS assay; assay type: functional, cell-based; procedure, shortened: as §3
[26] = Metabolic stability in human liver microsomes assessed as parent compound remaining at 2 uM incubated for 30 mins in presence of NADPH by RF-MS analysis; assay type: ADME, Microsome; conditions: read-out: Stability; procedure, shortened: as §4
CCRF-CEM [27] = experiment: Induction of apoptosis in human CCRF-CEM cells assessed as late apoptotic cells at 1 times IC50 incubated for 24 hrs by Annexin V-FITC and PI staining based flow cytometric analysis (reference value: 0.4 %); assay type: functional; procedure, shortened: as §1
CCRF-CEM [28] = experiment: Induction of cell cycle arrest in human CCRF-CEM cells assessed as downregulation of Cyclin D expression at 1 to 5 times IC50 incubated for 24 hrs by Western blotting analysis; assay type: functional, cell-based; procedure, shortened: as §2
CCRF-CEM [29] = experiment: Induction of cell cycle arrest in human CCRF-CEM cells assessed as downregulation of AKT phosphorylation at 5 times IC50 incubated for 24 hrs by Western blotting analysis; assay type: functional, cell-based; procedure, shortened: as §2
[30] = Metabolic stability in human liver microsomes assessed as parent compound remaining at 2 uM incubated for 60 mins in presence of NADPH by RF-MS analysis; assay type: ADME, Microsome; conditions: read-out: Stability; procedure, shortened: as §4
CCRF-CEM [31] = experiment: Inhibition of DNA synthesis in human CCRF-CEM cells at 1 times IC50 incubated for 24 hrs by BrdU incorporation based flow cytometry; assay type: functional; procedure, shortened: as §6
[32] = Cytotoxicity against human BJ cells assessed as inhibition of cell growth incubated for 72 hrs by MTS assay; assay type: toxicity, cell-based; procedure, shortened: as §3
A549 = experiment: Cytotoxicity against human A549 cells assessed as inhibition of cell growth incubated for 72 hrs by MTS assay; assay type: functional, cell-based; conditions: A549, 72 h; procedure, shortened: as §3
[33] = Plasma protein binding in human assessed as fraction bound at 10 uM incubated for 4 hrs by rapid equilibrium dialysis based RF-MS analysis; assay type: ADME, cell-free; conditions: read-out: PPB (converted); procedure, shortened: as §4

remaining at 1 h, 2 µM [3]: 96%
remaining at 2 h, 2 µM [4]: 85%
remaining at 0.25 h, 2 µM [7]: 103%
remaining at 0.25 h, 2 µM [20]: 98%
Activity (Mitochondrial membrane): Dose-dependent-effect
remaining at 0.5 h, 2 µM [23]: 95%
remaining at 0.5 h, 2 µM [26]: 104%
remaining at 1 h, 2 µM [30]: 98%
fraction unbound at 4 h, 10 µM [33]: 0.425
SMILES: CC(=O)O[C@H]1CC[C@]2(C)[C@H]3CC[C@@H]4[C@H]5[C@H](c6cc7c(c(-c8ccccc8)c6)C(=O)N(c6nccs6)C7=O)CC[C@]5(C(=O)O)CC[C@@]4(C)[C@]3(C)CC[C@H]2C1(C)C
Activity (CCRF-CEM [1]): 90.8%
Activity (CCRF-CEM [2]): Active
IC50 (U2OS): 16.8 µM
IC50 [5]: 24.5 µM
IC50 (K562): 21.4 µM
inhibition (INH) (CCRF-CEM [6]): 28%
IC50 (CCRF-CEM [8]): 2.52 µM
Activity (CCRF-CEM [9]): Active
IC50 (HCT 116 TP53(-/-)): 18.6 µM
Activity (CCRF-CEM [10]): Active
Activity (CCRF-CEM [11]): 0%
Activity (CCRF-CEM [12]): 3.2%
Activity (CCRF-CEM [13]): Active; Slight Increased Activity Observed
Activity (CCRF-CEM [14]): 6%
Activity (CCRF-CEM [15]): 0%
Activity (CCRF-CEM [16]): Active
IC50 (HCT-116): 13.1 µM
Activity (CCRF-CEM [17]): 92.3%
Activity (CCRF-CEM [18]): Active
Activity (CCRF-CEM [19]): 5.1%
inhibition (INH) (CCRF-CEM [21]): 36.1%
Activity (CCRF-CEM [22]): Active
inhibition (INH) (CCRF-CEM [24]): 18.5%
IC50 at 72 h [25]: 27.8 µM
IC50 (CEM-DNR): 30.5 µM
Activity (CCRF-CEM [27]): 2.6%
Activity (CCRF-CEM [28]): Active
Activity (CCRF-CEM [29]): Active
inhibition (INH) (CCRF-CEM [31]): 37.2%
IC50 at 72 h [32]: 31.7 µM
IC50 (A549): 20.8 µM
